Experimental data reported in ChEMBL document CHEMBL4138113, “Novel propanamides as fatty acid amide hydrolase inhibitors” (Eur J Med Chem, 2017).
Calls of active or inactive are those of the source.

Columns and labels:
[1] = target: T1, Fatty-acid amide hydrolase 1 (Rattus norvegicus, UniProt P97612); assay: Inhibition of rat brain FAAH using [3H]AEA as substrate after 10 mins by liquid scintillation counting analysis
T1 sequence (P97612 whole entry): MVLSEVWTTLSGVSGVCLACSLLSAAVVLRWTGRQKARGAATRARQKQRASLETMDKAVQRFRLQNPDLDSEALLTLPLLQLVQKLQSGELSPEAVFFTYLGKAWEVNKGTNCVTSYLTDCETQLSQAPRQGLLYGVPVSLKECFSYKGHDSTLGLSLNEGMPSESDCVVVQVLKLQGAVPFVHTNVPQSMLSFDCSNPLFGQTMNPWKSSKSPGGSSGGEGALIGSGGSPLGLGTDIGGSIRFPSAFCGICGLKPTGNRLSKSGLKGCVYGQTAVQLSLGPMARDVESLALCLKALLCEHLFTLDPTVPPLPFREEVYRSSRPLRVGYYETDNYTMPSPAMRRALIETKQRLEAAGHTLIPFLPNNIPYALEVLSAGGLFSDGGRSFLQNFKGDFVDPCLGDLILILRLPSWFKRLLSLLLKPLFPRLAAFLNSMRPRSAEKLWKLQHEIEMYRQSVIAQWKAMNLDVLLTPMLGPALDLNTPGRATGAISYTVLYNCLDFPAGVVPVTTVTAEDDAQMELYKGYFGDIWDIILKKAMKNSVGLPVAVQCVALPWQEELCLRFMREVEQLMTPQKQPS
In short: (§1)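 Rat (Wistar or Sprague-Dawley) brain homogenate without cerebella, washed and pre-incubated 15 min at 37 °C to clear endogenous substrate. Compound (in ethanol or DMSO) was mixed with 1 µg protein on ice in 10 mM Tris-HCl, 1 mM EDTA, pH 7.4. Reaction used 0.5 µM [3H]AEA with fatty acid-free BSA for 10 min at 37 °C. It was stopped with charcoal/HCl, and supernatant tritium was counted. ≥5 half-log concentrations, ≥3 experiments; maximum inhibition = 100 − fitted bottom.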

[2] = target: T2, Fatty-acid amide hydrolase 1 (Mus musculus, UniProt O08914); assay: Mixed-type inhibition of B6CBAF1/J mouse brain FAAH using [3H]AEA as substrate after 10 mins by Dixon plot analysis
T2 sequence (O08914 whole entry): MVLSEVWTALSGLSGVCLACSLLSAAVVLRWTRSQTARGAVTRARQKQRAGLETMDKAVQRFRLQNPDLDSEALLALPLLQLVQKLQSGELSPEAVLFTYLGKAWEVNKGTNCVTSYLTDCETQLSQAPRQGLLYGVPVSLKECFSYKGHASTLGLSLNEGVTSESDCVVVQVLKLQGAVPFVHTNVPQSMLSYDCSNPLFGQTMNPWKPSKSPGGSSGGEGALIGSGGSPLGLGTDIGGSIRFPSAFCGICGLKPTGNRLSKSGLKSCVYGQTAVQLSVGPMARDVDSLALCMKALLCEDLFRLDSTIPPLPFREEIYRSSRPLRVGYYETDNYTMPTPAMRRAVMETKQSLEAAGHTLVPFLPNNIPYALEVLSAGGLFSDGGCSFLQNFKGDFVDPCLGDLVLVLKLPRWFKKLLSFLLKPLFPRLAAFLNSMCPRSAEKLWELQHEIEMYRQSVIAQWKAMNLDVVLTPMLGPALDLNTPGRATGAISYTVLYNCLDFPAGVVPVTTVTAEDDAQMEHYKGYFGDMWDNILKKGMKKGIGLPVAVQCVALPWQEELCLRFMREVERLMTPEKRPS
In short: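 Kinetic study in brain homogenate from male B6CBAF1/J mice (0.3 µg protein per assay). [3H]AEA hydrolysis ran for 10 min at 37 °C in Tris-EDTA buffer, pH 7.4, with the AEA:fatty acid-free BSA ratio held at 1:~4.5. Products were separated on charcoal and counted by scintillation. Competitive, mixed-type and non-competitive fits were compared by Akaike's criterion.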

[3] = target: T3, Fatty-acid amide hydrolase 1 (Rattus norvegicus) (UniProt P97612); assay: Inhibition of rat brain FAAH at 0.3 to 100 uM using [3H]AEA as substrate after 10 mins by liquid scintillation counting analysis relative to control; in short: as §1
T3 sequence (whole entry): T1 sequence (P97612 whole entry)

[4] = species on record: Homo sapiens; assay: Selectivity ratio of IC50 for FAAH T488A mutant (unknown origin) expressed in human HeLa cells after 2 hrs to IC50 for FAAH (unknown origin) expressed in human HeLa cells transfected with empty vector after 2 hrs; format: cell-based
[5] = target: T4, Prostaglandin G/H synthase 2 (Homo sapiens) (UniProt P35354); assay: Inhibition of recombinant human COX2 using arachidonic acid/2-AG as substrate after 5 mins
T4 sequence (whole entry): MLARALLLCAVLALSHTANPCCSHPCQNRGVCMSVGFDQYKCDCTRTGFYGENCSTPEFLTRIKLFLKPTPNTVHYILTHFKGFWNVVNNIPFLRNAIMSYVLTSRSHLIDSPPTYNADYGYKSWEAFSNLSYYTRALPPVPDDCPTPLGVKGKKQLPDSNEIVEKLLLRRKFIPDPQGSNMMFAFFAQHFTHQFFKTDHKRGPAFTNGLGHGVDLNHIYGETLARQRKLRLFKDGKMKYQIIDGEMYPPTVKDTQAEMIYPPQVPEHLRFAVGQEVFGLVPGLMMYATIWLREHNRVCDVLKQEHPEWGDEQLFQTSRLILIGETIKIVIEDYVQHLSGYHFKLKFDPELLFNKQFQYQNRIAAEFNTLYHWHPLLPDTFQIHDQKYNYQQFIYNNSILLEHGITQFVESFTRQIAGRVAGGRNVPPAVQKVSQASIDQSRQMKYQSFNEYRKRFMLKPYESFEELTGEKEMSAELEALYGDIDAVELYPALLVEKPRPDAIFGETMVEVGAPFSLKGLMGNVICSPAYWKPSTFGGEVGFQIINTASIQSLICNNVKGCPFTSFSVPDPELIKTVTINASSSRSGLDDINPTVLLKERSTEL
In short: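 Oxygen-electrode assay at room temperature in 0.1 M Tris-HCl, pH 7.4, with 1 µM haematin, 2 mM phenol, 5 mM EDTA and 10 µM (final) arachidonic acid or 2-AG. Compound in EtOH was added and a 5 min baseline recorded. The reaction was started with ovine COX-1 or human recombinant COX-2 (200 U), and oxygen consumption was read in 10 s blocks. Means ± SEM, n = 3-4.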

[6] = target: T3, Fatty-acid amide hydrolase 1 (Rattus norvegicus); assay: Reversible inhibition of rat brain FAAH at 0.03 to 1 uM using [3H]AEA as substrate preincubated for 60 mins followed by substrate addition by liquid scintillation counting analysis
In short: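 Rat brain homogenate at 20-fold normal strength was preincubated with vehicle or compound for 60 min, then diluted 20-fold and assayed with [3H]AEA for 10 min at 37 °C. In parallel, compound was added to vehicle-preincubated aliquots at the post-dilution free concentrations and at the undiluted final concentrations. Tritium was counted after charcoal separation.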

SMILES	IC50 ([1]; read-out: IC50) [nM]	IC50 ([1]; read-out: pIC50 (converted)) [nM]	Ki [2] [nM]	Imax [3] [%]	Ratio IC50 [4]	inhibition [5]	inhibition [6]
Cc1cccnc1NC(=O)C(C)c1ccc(Nc2ccnc(C(F)(F)F)c2)cc1 (configuration not stated)	590	589	6300	100	3.8	inactive	–
CC(C(=O)Nc1ncccc1Cl)c1ccc(Nc2ccnc(C(F)(F)F)c2)cc1 (configuration not stated)	58	57.5	3000	100	–	inactive	Active
